In ChEMBL document CHEMBL1144182, “Antimicrobial and cytotoxic arylazoenamines. Part III: antiviral activity of selected classes of arylazoenamines” (Bioorg Med Chem, 2008) one finds CC50, EC50 and Activity data, which are given here for 15 compounds.

Broadly, the CC50 is the concentration giving 50% cytotoxicity. The term EC50 denotes the concentration giving half of the maximal effect.

The source made the active and inactive calls. The rule behind the calls is not given here.

Series [1] can be described thus: Cytotoxicity against mock-infected human MT4 cells assessed as reduction in cell viability after 96 hrs by MTT assay. The format is cell-based. In outline: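 Exponentially growing MT-4 cells seeded at 1 × 10^5 cells/mL in RPMI-1640 with 10% FCS, penicillin and streptomycin, with or without serial compound dilutions. Incubated at 37 °C, 5% CO2; viability read by MTT after 96 h. CC50 is the concentration reducing mock-infected cell viability by 50%.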
For orientation: Tetrazolium dyes change colour on reduction, which living cells bring about.

Series [2] in a line: Cytotoxicity against mock-infected MDBK cells assessed as reduction in cell viability after 96 hrs by MTT assay. The format is cell-based, Bos taurus. Particulars: cattle. In outline:
(§1)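 Cytotoxicity run in parallel with the antiviral assays. MDBK seeded at 6 × 10^5 and BHK at 1 × 10^6 cells/mL in maintenance medium with or without serial compound dilutions. Incubated 48–96 h at 37 °C, 5% CO2, then viability read by MTT. CC50 is the concentration reducing mock-infected cell viability by 50%.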

The subject of series [3] is Bovine viral diarrhea virus 1. The experiment in a line: Antiviral activity against BVDV infected in MDBK cells assessed as protection against virus-induced cytopathogenicity after 4 days by MTT assay. The format is functional, organism-based. The note with it: Bovine viral diarrhea virus isolates and strains, 96 h. In outline:
(§2)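 MDBK (BVDV) or BHK-21 (YFV) cells were seeded at 3 × 10^4 or 5 × 10^4 cells/well respectively and grown overnight to confluent monolayers at 37 °C in 5% CO2. Monolayers were infected at m.o.i. 0.01 in serum-free medium. After 1 h, MEM Earle's with 1% FCS was added, with or without serial compound dilutions. After 3–4 days at 37 °C, viability was read by MTT. EC50 was taken as 50% protection from virus-induced cytopathogenicity.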
(In general: Cytopathic effects are the visible damage that an infection or toxin causes in cultured cells.)

Series [4] in a line: Cytotoxicity against mock-infected BHK cells assessed as reduction in cell viability after 96 hrs by MTT assay. The format is cell-based, Mesocricetus auratus. The note with it: hamster. Summed up: as §1
The test system of series [5] is Yellow fever virus. The experiment in a line: Antiviral activity against YFV infected in BHK21 cells assessed as protection against virus-induced cytopathogenicity after 4 days by MTT assay. The note with it: BHK-21, 96 h. The format is functional, organism-based. Summed up:
as §2

A short description of series [6]: Cytotoxicity against mock-infected african green monkey Vero76 cells assessed as reduction in cell viability after 96 hrs by MTT assay. It is filed as cell-based, Vero. The note with it: chlorocebus sabaeus.
Series [7] has as its system Coxsackievirus B2. The experiment in a line: Antiviral activity against CVB2 infected in Vero76 cells assessed as reduction in virus plaque formation after 4 days by MTT assay. The format is functional, organism-based. The note with it: Enterovirus B, Vero 76, 96 h.
Series [8] has as its system Respiratory syncytial virus. The experiment in a line: Antiviral activity against RSV infected in Vero76 cells assessed as reduction in virus plaque formation after 4 days by MTT assay. It is filed as functional, organism-based. The note with it: human respiratory syncytial virus, Vero 76, 96 h.
The subject of series [9] is Poliovirus 1. The experiment in a line: Antiviral activity against Sb1 virus infected in Vero76 cells assessed as reduction in virus plaque formation after 4 days by MTT assay. It is filed as functional, organism-based. Particulars: Enterovirus C, Sabin, Vero 76, 96 h.
The test system of series [10] is Human immunodeficiency virus 1. The experiment in a line: Antiviral activity against HIV1 infected in MT4 cells assessed as virus-induced cytopathogenicity after 4 days. The format is functional, organism-based.
For series [11], the system named is Vaccinia virus. The experiment in a line: Antiviral activity against VV infected in Vero76 cells assessed as reduction in virus plaque formation after 4 days by MTT assay. The format is functional, organism-based. The note with it: Orthopoxvirus vaccinia; Vero 76.
Series [12] deals with Vesicular stomatitis virus. The experiment in a line: Antiviral activity against VSV infected in Vero76 cells assessed as reduction in virus plaque formation after 4 days by MTT assay. The format is functional, organism-based. Particulars: Vero 76.

For `Fc1ccccc1N1CCN(/C=C/N=N/c2ccccc2)CC1`, the CC50 at 96 h was determined as 32 µM in [1], 10 µM in [2], 62 µM in series [4] and 34 µM in series [6]. In addition, the EC50 in [3] was over 10 µM; in [5], over 62 µM; in series [7], 6 µM; in series [8], 6 µM; in series [9], over 34 µM. The result in [10], in series [11] and in [12] was inactive.
On to `COc1ccc(N2CCN(/C=C/N=N/c3ccccc3)CC2)cc1`, for which the CC50 at 96 h in [1] stood at 29 µM; in series [2], 19 µM; in series [4], 46 µM; in series [6], 38 µM. Also, the EC50 was over 19 µM in series [3]; over 46 µM in series [5]; 5 µM in series [7]; 6 µM in series [8]; over 38 µM in [9]. In addition, the result in series [10], in [11] and in series [12] was inactive.
Regarding `c1ccc2c(/N=N\C3=C4CCCCN4CCC3)cccc2c1`, the CC50 at 96 h was 12 µM in series [1], over 100 µM in series [2], 20 µM in series [4] and 90 µM in series [6]. Further, the EC50 in series [3] was 6 µM; in [5], over 20 µM; in series [7], over 90 µM; in series [8], over 90 µM; in series [9], over 90 µM. Besides, the outcome in [10], in series [11] and in series [12] was inactive.
As to `CN1C=C(/N=N/c2cccc3ccccc23)CCC1`, the CC50 at 96 h is over 100 µM in series [1], over 100 µM in series [2], over 100 µM in series [4] and at least 100 µM in series [6]. Besides, the EC50 in [3] is 5 µM; in [5] it was over 100 µM; in series [7], 76 µM; in series [8], over 100 µM; in [9] it was over 100 µM. For the same compound, the result in series [10], in series [11] and in [12] was inactive.
`Brc1ccc(/N=N\C2=C3CCCCN3CCC2)cc1`: the cytotoxic concentration (CC50) at 96 h in [1] came out at 27 µM; in series [2], 59 µM; in series [4], 62 µM; in series [6], 92 µM. In addition, the concentration giving a half-maximal response (EC50) was over 59 µM in series [3]; at least 62 µM in [5]; 10 µM in [7]; over 92 µM in series [8]; over 92 µM in [9]. For the same compound, the result in series [10], in series [11] and in series [12] was inactive.
In the case of `Clc1ccccc1N1CCN(/C=C/N=N/c2ccccc2)CC1`, the CC50 at 96 h amounted to 16 µM in [1], 13 µM in series [2], 69 µM in series [4] and 14 µM in [6]. Moreover, the EC50 was over 13 µM in series [3]; over 69 µM in series [5]; 5 µM in series [7]; 5 µM in [8]; over 14 µM in [9]. In addition, the result in series [10], in series [11] and in series [12] was inactive.
Turning to `CN1C=C(/N=N/c2cccc(C(F)(F)F)c2)CCC1`, the half-maximal cytotoxic concentration (CC50) at 96 h in [1], in [2], in series [4] and in [6] was over 100 µM throughout. Further, the EC50 in series [3] is 90 µM; in series [5], over 100 µM; in [7], over 100 µM; in [8], over 100 µM; in series [9], over 100 µM. In addition, the result in series [10], in series [11] and in series [12] was inactive.
As to `CN1CCC/C1=C\N=N\c1ccc(F)cc1`, the half-maximal cytotoxic concentration (CC50) at 96 h in series [1] worked out at 100 µM; in series [2], 59 µM; in [4], 80 µM; in series [6], 75 µM. The EC50 in series [3] was 18 µM; in [5], 36 µM; in series [7], over 75 µM; in [8] it was 12 µM; in series [9] it was over 75 µM. In addition, the outcome in [10], in [11] and in series [12] was inactive.
As for `COc1ccc(/N=N/C=C2\CCCN2C)cc1`, the CC50 at 96 h in series [1] is over 100 µM; in series [2] it was 67 µM; in series [4], 77 µM; in series [6] it was 100 µM. Further, the EC50 in series [3] is 18 µM; in [5] it was over 77 µM; in [7] it was 5 µM; in [8], over 100 µM; in series [9], over 100 µM. The outcome in [10], in series [11] and in series [12] was inactive.
For `CC(=O)c1ccc(N2CCN(/C=C/N=N/c3ccccc3)CC2)cc1`, the CC50 at 96 h in series [1] was determined as 21 µM; in series [2] it was 8 µM; in series [4], 49 µM; in series [6], 11 µM. Moreover, the concentration for a half-maximal effect (EC50) in series [3] was over 8 µM; in series [5], over 49 µM; in series [7], over 11 µM; in series [8] it was 0.9 µM; in [9], over 11 µM. Besides, the result in series [10], in series [11] and in series [12] was inactive.
As to `CN1/C(=C\N=N\c2ccc(Cl)cc2)C(C)(C)c2ccccc21`, the CC50 at 96 h in [1] was 55 µM; in series [2], 72 µM; in series [4], 21 µM; in [6] it was over 100 µM. Also, the EC50 in [3] was over 72 µM; in series [5] it was over 21 µM; in series [7] it was over 100 µM; in [8], over 100 µM; in series [9], over 100 µM. The result in series [10], in series [11] and in [12] was inactive.
Regarding `CN1C=C(/N=N/c2ccc(Br)c(C(F)(F)F)c2)CCC1`, the CC50 at 96 h is 50 µM in series [1], over 100 µM in [2], over 100 µM in [4] and 80 µM in series [6]. The EC50 was 40 µM in series [3]; over 100 µM in [5]; 40 µM in series [7]; over 80 µM in [8]; over 80 µM in [9]. The result in series [10], in [11] and in series [12] was inactive.
As for `Cc1ccc(/N=N/C2=CN(C)CCC2)cc1`, the CC50 at 96 h in series [1] was over 100 µM; in series [2], over 100 µM; in [4], over 100 µM; in series [6], 71 µM. Moreover, the EC50 in series [3] was over 100 µM; in [5], over 100 µM; in [7], over 71 µM; in series [8] it was over 71 µM; in series [9], 25 µM. For the same compound, the outcome in [10], in series [11] and in [12] was inactive.
As for `C(=C\N1CCOCC1)/N=N/c1ccccc1`, the CC50 at 96 h in [1] was 7 µM; in [2] it was 28 µM; in series [4], over 100 µM; in [6], 30 µM. Besides, the EC50 was over 28 µM in [3]; over 100 µM in [5]; 7 µM in series [7]; 15 µM in series [8]; over 30 µM in series [9]. Moreover, the outcome in [10], in series [11] and in [12] was inactive.
For the compound `CN1C=C(/N=N/c2ccc(Cl)c(Cl)c2)CCC1`, the CC50 at 96 h is 43 µM in series [1], 73 µM in series [2], 38 µM in series [4] and over 100 µM in series [6]. In addition, the EC50 was 7 µM in series [3]; over 38 µM in [5]; 14 µM in [7]; over 100 µM in series [8]; over 100 µM in series [9]. Further, the outcome in series [10], in series [11] and in [12] was inactive.
